HNF4A DNA FP = change in binding of human HNF4A to DNA, primary screen, biochemical, fluorescence polarization, FITC-DNA; Hepatocyte nuclear factor 4-alpha (Homo sapiens), P41235; 1 h; activity change, % at 10 µM; hit rate 0.3% among 360,000; AID 1224865, 2016; in the data active = activity change above about 30%, passing the limit was not always enough
Rpn11 block = Rpn11 (PSMD14) deubiquitinase inhibitors, primary screen, biochemical, fluorescence polarization, uHTS | 26S proteasome non-ATPase regulatory subunit 14 (Homo sapiens), O00487 | human 26S proteasome, Ub4-pepOG fluorescence polarization; 20S core pre-blocked with epoxomicin | inhibition, % at 20 µM | hit rate 0.59% among 360,000 | AID 588493, 2011;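 active = inhibition at 20 µM, scaled to each plate's controls, above about 33%, limit read from the data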
IDE cell inh = human IDE inhibitors in live cells, primary screen, fluorescence polarization, HEK cells, FAbetaB substrate; Insulin-degrading enzyme (Homo sapiens), P14735; FAbetaB cleavage; inhibition, % at 5.59 µM; hit rate 0.41% among 320,000; AID 434962, 2010;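 active = percent inhibition above the average of all tested compounds plus 3 SD, set per screening campaign, cut at about 16% in these data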;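 also: IDE supplied by intact live HEK cells; FP after avidin binding of uncleaved biotin substrate so inhibition keeps polarization high; 0% = DMSO wells and 100% = 60 µM reference IDE inhibitor Ii1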
CSN deneddyl inh = inhibitors of CSN-mediated cullin deneddylation, primary screen, biochemical, fluorescence polarization, uHTS; COP9 signalosome complex subunit 5 (Homo sapiens), Q92905; Purified CSN, SCF-Nedd8-OG deneddylation; inhibition, % at 12.5 µM; hit rate 0.38% among 360,000; AID 651999, 2013;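 active = pattern-corrected inhibition above about 35%, with an unprinted fluorescence ratio check between 0.5 and 1.5, limit read from the data, passing the limit was not always enough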;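 also: 0% = enzyme with substrate and 100% = substrate without enzyme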
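Assay system: purified human Csn5 enzyme expressed in HEK293T cells; Input: 0.24 nM Csn5 enzyme, final concentration; Reagent: 10 nM SCFSkp2-Nedd8OG; Compound dosing: 12.5 µM single point; Times: reaction 90 min, room temperature; Technique: fluorescence polarization readout.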
IDE cell activ = human IDE activators in live cells, primary screen, fluorescence polarization, HEK cells, FAbeta-B substrate; Insulin-degrading enzyme (Homo sapiens), P14735; hit rate 0.073% among 340,000; AID 493087, 2011; FAbeta-B cleavage; 0% vehicle, 100% cell-free pure enzyme wells; activation, % at 5.96 µM;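 active = activation above the mean of all tested compounds plus 3 SD, set per screening campaign, cut at about 17% in these data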
TPT1 inhibitor = Candida albicans TPT1 enzyme inhibitors, primary screen, biochemical, fluorescence polarization; tRNA 2'-phosphotransferase TPT1 (Candida albicans SC5314); recombinant caTPT1, FP RNA substrate dephosphorylation; inhibition, % at 5 µM; hit rate 0.81% among 300,000;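 active = inhibition above the mean of all tested compounds plus 3 SD, set per screening campaign, cut at about 24% in these data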;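 also: plate controls were DMSO alone for no effect and ferristatin control at 100 nM for full effect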
caTPT1 confirm = Candida albicans TPT1 inhibitors, confirmation, biochemical, fluorescence polarization, triplicate; inhibition, % at 5 µM; AID 2149, 2009; shares compounds with TPT1 inhibitor; recombinant caTPT1, RNase T1 coupled; hit rate 74% among 2,400;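 active = inhibition above the primary screen limit, the mean inhibition of all tested compounds plus 3 SD, cut at about 25% in these data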
RNase T1 inh = RNase T1 inhibitors, counter-screen for TPT1 inhibitor project, biochemical, fluorescence polarization; AID 2153, 2009; inhibition, % at 5 µM; RNase T1 cleavage, 1536-well; hit rate 83% among 2,400; shares compounds with TPT1 inhibitor;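 active = inhibition above the solvent-only control well mean plus 3 SD, limit set per screening run, cut at about 23% in these data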;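 also: plate controls were DMSO wells with enzyme for no effect and wells without RNase T1 for full effect; inhibitors block cleavage so intact labeled substrate keeps polarization high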
IDE cell inh cf = human IDE inhibitors in live cells, confirmation, fluorescence polarization, HEK cells, FAbetaB substrate; FAbetaB cleavage; hit rate 51% among 1,200; shares compounds with IDE cell inh; inhibition, % at 5.59 µM;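 active = mean inhibition across triplicate wells above the cutoff set by the earlier primary insulin-degrading enzyme screen, cut at about 16% in these data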;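 also: 0% = DMSO wells and 100% = 60 µM reference IDE inhibitor Ii1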
HEK cytotox = cytotoxicity in HEK cells, cytotoxicity control for IDE inhibitor project, cell-based, luminescence. shares compounds with IDE cell inh. inhibition, % at 5.59 µM. hit rate 28% among 1,200. HEK293 cytotoxicity, ATP luminescence. AID 449730, 2010; in the data active = inhibition above about 22%;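 also: 0% = vehicle wells and 100% = reference cytotoxic drug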
CSN deneddyl val = Csn5 deneddylation inhibitors, confirmation, biochemical, fluorescence polarization, single concentration, SCF-Nedd8OG substrate; shares compounds with CSN deneddyl inh; Csn5 deneddylation of SCF-Nedd8OG, 90 min; inhibition, % at 16.6 µM; hit rate 62% among 540; in the data active = inhibition above about 50%;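 also: 0% = DMSO with enzyme and 100% = no enzyme wells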
MMP2 cntr CSN = MMP-2 protease inhibition counter-screen, confirmation, counter-screen for CSN deneddylation inhibitor project, biochemical, fluorescence, single concentration. shares compounds with CSN deneddyl inh. recombinant MMP-2, FRET substrate fluorescence, 60 min. hit rate 33% among 540. AID 720655, 2013. inhibition, % at 16.6 µM;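 active = corrected plate-normalized z-score of 5 or more, or -5 or less, or inhibition of 15% or more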;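 also: plate controls were DMSO wells with enzyme for no effect and buffer wells lacking MMP-2 for full effect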
Target sequence (P08253 whole entry, looked up): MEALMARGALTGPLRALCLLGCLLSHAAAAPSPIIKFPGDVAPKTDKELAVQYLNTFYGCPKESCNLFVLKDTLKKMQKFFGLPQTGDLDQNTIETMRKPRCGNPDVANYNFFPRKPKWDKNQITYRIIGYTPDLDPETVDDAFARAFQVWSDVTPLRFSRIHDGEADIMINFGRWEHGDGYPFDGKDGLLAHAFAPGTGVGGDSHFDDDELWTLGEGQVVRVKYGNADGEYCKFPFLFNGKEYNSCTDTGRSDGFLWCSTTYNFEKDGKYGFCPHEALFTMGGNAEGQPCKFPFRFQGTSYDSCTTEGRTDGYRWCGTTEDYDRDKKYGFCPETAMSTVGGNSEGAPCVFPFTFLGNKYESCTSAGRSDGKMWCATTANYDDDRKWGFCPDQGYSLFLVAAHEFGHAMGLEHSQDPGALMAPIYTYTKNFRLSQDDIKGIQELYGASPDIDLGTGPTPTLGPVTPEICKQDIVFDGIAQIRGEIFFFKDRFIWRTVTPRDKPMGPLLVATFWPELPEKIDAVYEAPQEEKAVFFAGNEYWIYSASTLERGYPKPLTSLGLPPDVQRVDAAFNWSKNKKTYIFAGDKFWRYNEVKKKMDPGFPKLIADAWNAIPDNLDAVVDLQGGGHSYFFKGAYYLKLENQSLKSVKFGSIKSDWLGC
Thrombin cntr = blocks bovine thrombin in a CSN deneddylation counter-screen; bovine thrombin cleavage of Ub4-pepOG, fluorescence polarization; hit rate 49% among 540; shares compounds with CSN deneddyl inh; inhibition, % at 16.6 µM;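 active = inhibition at or above a set limit, with a fluorescence interference ratio between 0.5 and a set maximum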
* = called active by the depositor; / = no result shown. Only some compounds are listed: those with a hit (about 1.7% of all), similar ones and a draw of the others.

SMILES	HNF4A DNA FP	Rpn11 block	IDE cell inh	CSN deneddyl inh	IDE cell activ	TPT1 inhibitor	caTPT1 confirm	RNase T1 inh	IDE cell inh cf	HEK cytotox	CSN deneddyl val	MMP2 cntr CSN	Thrombin cntr
NS(=O)(=O)c1ccc(CCNC(=O)c2ccc(C#CC3(O)CCCCC3)cc2)cc1	-1	5	2	0	1	0	/	/	/	/	/	/	/
CN(C)c1ccc(/C=C/C(=O)c2cc(Cl)ccc2O)cc1	75*	/	4	71*	-8	40*	50*	60*	/	/	68*	-18	42*
Cc1ccc(NC(=O)CN(C)C(=O)c2cc(-c3ccco3)nc3ccccc23)cc1	-25	16	12	51*	4	25*	10	14	/	/	/	10	-6
Cc1cc(/C=C2\SC(=S)N(C)C2=O)c(C)n1-c1cccc(O)c1	72*	/	5	37*	-20	78*	114*	117*	/	/	71*	4	94*
CC(C)N(CCO)C(=O)CCc1nnc(Cc2cccc(C(F)(F)F)c2)o1	5	-2	-6	3	3	3	/	/	/	/	/	/	/
OC[C@@H]1CN(C2CCCC2)C[C@H](n2cnc3c(NC4CC4)ncnc32)O1	3	-1	/	-4	/	/	/	/	/	/	/	/	/
O=C(Nc1ccccc1Cl)N1CCN(c2ccc3nnc(-c4ccccc4)n3n2)CC1	0	2	8	1	-14	-7	/	/	/	/	/	/	/
N#C/C(=C/c1ccc(C(=O)O)cc1)C(=O)NCc1ccccc1	-1	4	-4	-1	4	0	/	/	/	/	/	/	/
COC1=CC(=Cc2c(N)n3nc(CC(=O)N4CCOCC4)sc3nc2=O)C=C(OC)C1=O	62*	/	121*	88*	-100	50*	132*	131*	26*	6	94*	-20	83*
CCOC(=O)C1CCCN(C2=NC(=O)/C(=C/c3ccc(N(C)C)cc3)S2)C1 (stereo not given)	139	/	52*	114*	-34	128*	130*	126*	43*	7	171*	14	12
Cn1c(O)c(/C=N/NC(=O)c2cc3ccccc3cc2O)c2ccccc21	62	/	8	40*	-12	122*	127*	125*	/	/	75*	1	45*
CCOC(=O)C1(C)CCCN1C(=O)c1ccc(N(C)C)cc1 (stereo not given)	-3	3	/	-9	/	/	/	/	/	/	/	/	/
COc1cc(N=Nc2ccccc2C(=O)O)ccc1O	4	0	-3	-1	3	-4	/	/	/	/	/	/	/
